Bioassay records (PubChem)
Platelet DG rel: modulates dense granule release in human platelets; human platelet-rich plasma, SFLLRN dense granule ATP release, luminescence; inhibition, %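 (compounds screened at 7.5 µM in platelet-rich plasma)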; 0.22% of 300,000 active; AID 1663;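 active means mean replicate score, as percent of positive control, at or above 50; inconclusive means mean below 50 but at least one replicate at or above 50; inactive means mean and every replicate below 50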
Runt-SMMHC FRET: Runt domain-CBFb-SMMHC interaction inhibition; inhibition, % at 20 µM; AID 1434; Cerulean-Runt/Venus-CBFb-SMMHC FRET ratio 530/480, 1 h; Q01196+Q13951; 0.74% of 220,000 active;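 active means mean inhibition across duplicate retests at 20 µM reaching about 50%, limit read from the data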;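 further: 0% = DMSO wells and 100% = wells with excess untagged CBFb-SMMHC; inhibitors lower the FRET ratio by blocking Runt binding to CBFb-SMMHC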
Rce1 inh: inhibitors of yeast Ras-converting enzyme; calls only; yeast membranes, quenched prenylated peptide cleavage fluorescence; 0.27% of 290,000 active; AID 2563; Q03530;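 active means fall in fluorescence gain of 50% or more versus controls, with final raw signal at or below 3038400; inconclusive means same 50% fall but final raw signal above 3038400; inactive means fall in fluorescence gain under 50%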;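 further: plate controls were neutral control wells for no effect and wells lacking membranes for full effect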
Target sequence (Q03530 whole entry, looked up): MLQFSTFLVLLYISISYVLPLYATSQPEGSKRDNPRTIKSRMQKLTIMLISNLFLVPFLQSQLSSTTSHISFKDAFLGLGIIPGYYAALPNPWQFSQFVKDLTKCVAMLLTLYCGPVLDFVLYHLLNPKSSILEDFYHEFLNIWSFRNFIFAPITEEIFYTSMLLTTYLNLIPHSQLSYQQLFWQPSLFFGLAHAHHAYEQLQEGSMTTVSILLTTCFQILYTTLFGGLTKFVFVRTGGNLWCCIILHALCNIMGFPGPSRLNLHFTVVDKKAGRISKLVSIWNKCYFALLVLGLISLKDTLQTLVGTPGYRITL
RanGTP-Imp inh: inhibitors of RanGTP-importin-beta interaction, primary screen, biochemical, FRET, CFP-Ran, YFP-importin-beta, homogeneous; cell-free CFP-Ran/YFP-importin-beta FRET ratio; inhibition, % (no concentration beside the values); 1.1% of 300,000 active;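 active means more than half of the replicate wells show a fall in the fluorescence ratio signal beyond about 16%, limit read from the data, passing the limit was not always enough; inconclusive means exactly half of the replicate wells pass the set limit; inactive means fewer than half of replicates pass the limit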;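 further: 0% = DMSO wells and 100% = Ran loaded with GDP instead of GTP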
Runt-CBFb FRET: inhibitors of human RUNX1 Runt domain binding to CBFb | Q01196+Q13951 | AID 1496 | 0.46% of 220,000 active | Cerulean-Runt/Venus-CBFb FRET ratio 530/480, 1 h | inhibition, % at 20 µM;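 active means inhibition over about 50% at 20 µM in the single-dose screen, limit read from the data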;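 further: 0% = DMSO wells and 100% = excess unlabeled CBFb competitor control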
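test system = Cerulean-tagged RUNX1 Runt domain (FRET donor) fusion protein | reagent = Venus-CBFb binding partner, 100 nM | incubation = protein complex preformed 1 h, compound exposure 1 h, room temperature, dark | detection = FRET fluorescence | read-out basis = loss of energy transfer signal | controls = 5 µM unlabeled CBFb as full-inhibition high control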
YIC FRET counter: counter-screen: alters YIC FRET probe signal | shares compounds with RanGTP-Imp inh | Purified YIC probe, intramolecular FRET ratio YFP/CFP | IC50, µM | 40% of 1,000 active | AID 435026;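 active means fitted half-maximal inhibitory concentration no more than tenfold above the top dose tested; inconclusive means flat fit with 30 to 70% activity, or poor fit; inactive means half-maximal concentration beyond tenfold above the top dose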
Active calls of the source: *; i = inactive; u = inconclusive; x = no result given. Shown are actives, neighbours in structure and some others; about 1.8% of the full set was active somewhere.

SMILES | Platelet DG rel | Runt-SMMHC FRET | Rce1 inh | RanGTP-Imp inh | Runt-CBFb FRET | YIC FRET counter
O=C(c1ccco1)N1CCN(S(=O)(=O)c2ccccc2[N+](=O)[O-])CC1 | 7 | 0 | i | 4 | 3 | x
COc1ccc(-c2noc(C3CCCN(C(=O)c4ccccc4OC)C3)n2)cc1OC (stereo not given) | 0 | -3 | i | 5 | 0 | x
O=C(NC(C(=O)N/N=C/c1ccccc1)c1n[nH]c(=O)c2ccccc12)c1ccccc1 (stereo not given) | 1 | 1 | i | -5 | 0 | x
Cc1ccc2oc(=O)cc(CN3CC(C)OC(C)C3)c2c1 (stereo not given) | 2 | x | i | 7 | x | x
O=c1[nH]c2cc(Br)cnc2nc1/C=C(\O)c1ccc(F)cc1 | -1 | -19 | i | 18* | 21 | >50
O=C(COC(=O)[C@H](Cc1ccccc1)NS(=O)(=O)c1ccccc1F)NC1CCCCC1 | 0 | -5 | i | -2 | -2 | x
COC(=O)c1ccc(N2CCN(C)CC2)c(NC(=O)c2sc3ccccc3c2Cl)c1 | -1 | x | i | 4 | x | x
Fc1ccc(COc2ccc(C(=S)N3CCCC3)cc2)cc1 | 6 | x | i | 3 | x | x
Cc1cc(Nc2ccccc2)nc2cc(O)ccc12 | 9 | 64* | i | 18* | 43 | 49*
Cc1occc1C(=O)N/N=C/C=C/c1ccc(N(C)C)cc1 | -2 | x | i | -34 | x | x
CN1CCc2c(sc3c2c(=O)n(-c2cccc(Cl)c2)c2nncn32)C1 | 4 | x | i | 10 | x | x
COC(=O)C1=CN(c2ccc(OC)cc2)C=C(C(=O)OC)C1c1cccc(F)c1 | -1 | x | i | 17* | x | 7.5*
CC/C(=N\NC(=O)c1cc(C2CC2)[nH]n1)c1ccccc1 | -20 | x | i | 38* | x | >50
Cc1nn(Cc2cccc(C(=O)NN)c2)c(C)c1Cl | 15 | 1 | i | -1 | 0 | x
COc1ccc(-n2c(=S)[nH]c3cc(C(=O)NCc4ccco4)ccc3c2=O)c(OC)c1 | 2 | 0 | i | 1 | 2 | x
CCC1CCC2(CC1)NC(=O)N(CC(=O)c1c(C)[nH]c3ccccc13)C2=O (stereo not given) | -5 | 0 | i | 3 | 1 | x
Cc1cc(Cl)c2oc(C(=O)N(C)CC3CCOCC3)c(C)c2c1 | 0 | x | i | 5 | x | x
Cc1nn(C(=O)c2ccco2)c(C)c1CN1C(=O)c2ccccc2C1=O | 2 | -8 | i | 20* | -1 | >50
CCOC(=O)c1ccccc1NC(=O)COC(=O)C(CCSC)NC(=O)COc1ccccc1 (stereo not given) | 11 | x | i | 24* | x | >50
COc1ccc(C(=O)Nc2ccc(S(=O)(=O)Nc3onc(C)c3C)cc2)cc1 | 4 | -7 | i | 27* | -1 | >50
COc1ccc(NC(=O)Cc2ccccc2)cn1 | -21 | -4 | i | 2 | -2 | x
COc1cccc(-c2nc(COc3ccc(Cl)cc3Cl)no2)c1 | x | -2 | i | -1 | -2 | x
CCN(Cc1ccccc1)C(=O)CN1C(=O)NC(CC)(c2ccc(F)cc2)C1=O (stereo not given) | -2 | x | i | 23* | x | >50
O=C(O)Cn1cc(/C=C2/SC(=O)N(CC(=O)N3CCCCCC3)C2=O)c2ccccc21 | 9 | 27 | x | 17* | 8 | >50
CCOc1ccc(Oc2c(/C=N/NC(=O)C3CC3)c(C)nn2-c2ccccc2)cc1 | 4 | -6 | i | -3 | -2 | x
SMILES | Platelet DG rel | Runt-SMMHC FRET | Rce1 inh | RanGTP-Imp inh | Runt-CBFb FRET | YIC FRET counter
Cc1cc(C)c2c(N)c(C(=O)NN3CC(=O)N(c4ccccc4F)CC3=O)sc2n1 | -36 | 8 | i | 16* | 6 | >50
CCCCCN(C(=O)CN(C)Cc1ccc(OC)cc1OC)c1c(N)n(CCCC)c(=O)[nH]c1=O | -6 | 4 | i | 20* | 2 | >50
COc1ccccc1C(=O)NCCC(=O)Nc1nc2ccccc2[nH]1 | -1 | x | i | 0 | x | x
COc1ccccc1CNC(=O)CCC(=O)N1CC(C)Sc2ccccc21 (stereo not given) | -2 | x | i | -1 | x | x
COCCCn1c(=N)c(C(=O)NCc2ccc3c(c2)OCO3)cc2c(=O)n3ccccc3nc21 | -5 | 172* | i | 36* | 79* | 25*
COc1ccc2c(CC(=O)Nc3nccs3)coc2c1 | -25 | -8 | i | 3 | -1 | x
Cc1cc(C(=O)N2CCc3c([nH]c4ccccc34)C2c2c(F)cccc2Cl)no1 (stereo not given) | 11 | 2 | i | 27* | 1 | >50
COc1cc2cc(C(N)=O)c(N)nc2cc1OC | u | 79* | i | 49* | 101* | 10*
CCc1ccc(NC(=O)c2c(Cl)nc(C)c(Cl)c2C)cc1 | -6 | 0 | i | 2 | 0 | x
Cc1cccc(N2CCN(S(=O)(=O)c3ccc4c(c3)CC(=O)N4C)CC2)c1C | -44 | x | i | 2 | x | x
COc1ccc2ccc(=O)oc2c1 | 0 | 0 | i | u | 1 | x
O=C(CN1CCN(C/C=C/c2ccccc2)CC1)NC(=O)NC1CCCCC1 | -4 | 0 | i | 29* | -3 | >50
Cc1cc(S(=O)(=O)N2CCN(c3c(C)cccc3C)CC2)ccc1F | 9 | -5 | i | 22* | 1 | >50
CC(=O)Nc1cccc(C(=O)N/N=C/c2ccc(F)cc2)c1 | 5 | 0 | i | 22* | -2 | >50
COc1ccc(CNn2c(-c3cccs3)nc3ccccc3c2=O)cc1OC | -1 | 0 | i | 6 | -9 | x
COC(=O)c1ccc(OC(=O)c2ccccc2F)cc1 | 10 | 0 | i | 1 | 2 | x
O=C(Cc1ccccc1)NNc1c2ccccc2nc2ccccc12 | 3 | 20 | i | 34* | 17 | >50
CCCc1n(CC(O)COCc2ccccc2)c2ccccc2[n+]1C (stereo not given) | -9 | 13 | i | 35* | -8 | >50
CS(=O)(=O)N(C(=O)NC(=O)NC12CC3CC(CC(C3)C1)C2)C1CCCCC1 | 0 | 0 | i | -1 | 0 | x
COc1ccccc1N1CCN(C(=O)/C=C/c2ccc(C)cc2)CC1 | 3 | -3 | i | 20* | -4 | >50
O=C(c1ccco1)c1cc2c(ccc3ccccc32)oc1=O | 3 | 30 | i | 24* | 19 | 21*
Cc1cc2nc(-c3ccc[nH]c3=O)n(Cc3ccc(F)cc3)c2cc1C | 2 | x | i | 1 | x | x
c1ccc(N2CCN(CC3CCCCC3)CC2)cc1 | -4 | x | i | -2 | x | x
Oc1nc(Nc2ccc(F)cc2)sc1/C=C1\C=Nc2ccccc21 | 6 | -3 | i | 19* | -5 | >50
CCCOC(=O)CSC1=C(C#N)C(c2ccccc2OCC)C(C#N)C(=O)N1 (stereo not given) | -21 | 4 | i | 21* | 2 | >50
Cc1ccc(C(=O)Oc2ccc3ccc(=O)oc3c2)cc1 | -3 | x | i | -1 | x | x
